Screening data deposited in PubChem by several laboratories.
UCH37 inh – inhibitors of human UCH37 deubiquitinase, primary screen, biochemical, Ub-AMC cleavage, fluorescence | Ubiquitin carboxyl-terminal hydrolase isozyme L5 (Homo sapiens), Q9Y5K5 | purified proteasome/UCH37 | inhibition, % (concentration not given with the values) | 330,000 tested, 0.33% active | AID 588478, 2011;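 active = mean inhibition over replicate wells above about 20%, limit read from the data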;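 also: 0% = compound-free wells with enzyme and 100% = wells lacking proteasome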
Target sequence (Q9Y5K5 whole entry, looked up): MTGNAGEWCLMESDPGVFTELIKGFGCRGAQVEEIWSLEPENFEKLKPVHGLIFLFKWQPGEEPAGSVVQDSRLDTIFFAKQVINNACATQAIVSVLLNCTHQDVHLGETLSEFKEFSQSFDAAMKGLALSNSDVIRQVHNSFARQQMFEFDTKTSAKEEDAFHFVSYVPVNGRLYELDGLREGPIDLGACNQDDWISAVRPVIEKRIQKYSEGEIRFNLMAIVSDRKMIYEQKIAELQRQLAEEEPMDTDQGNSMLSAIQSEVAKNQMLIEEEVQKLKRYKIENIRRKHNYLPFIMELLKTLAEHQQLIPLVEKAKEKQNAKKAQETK
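Assay system: Proteasome-bound UCH37. Buffer or medium: pH 7.4 Tris-HCl (50 mM) with ovalbumin, ATP-MgCl2, DTT. Incubation: 30 min preincubation with enzyme, 25 min cleavage at room temperature. Measured by: fluorescence, ex 355 nm, em 460 nm. Read-out basis: percent inhibition. Control set: wells without proteasome as full block, compound-free enzyme plus substrate as uninhibited.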
PAFAH1B2 inh – PAFAH1B2 enzyme inhibitors, primary screen, biochemical, fluorescence polarization, human | 340,000 tested, 1.2% active | AID 492953, 2010 | Platelet-activating factor acetylhydrolase IB subunit alpha2 (Homo sapiens), P68402 | recombinant PAFAH1B2, FP-rhodamine activity probe | inhibition, % at 3.39 µM;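 active = inhibition above the mean of all tested compounds plus 3 SD, cut at about 24% in these data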;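 also: 0% = enzyme with DMSO and 100% = wells lacking PAFAH1B2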
Target sequence (P68402 whole entry, looked up): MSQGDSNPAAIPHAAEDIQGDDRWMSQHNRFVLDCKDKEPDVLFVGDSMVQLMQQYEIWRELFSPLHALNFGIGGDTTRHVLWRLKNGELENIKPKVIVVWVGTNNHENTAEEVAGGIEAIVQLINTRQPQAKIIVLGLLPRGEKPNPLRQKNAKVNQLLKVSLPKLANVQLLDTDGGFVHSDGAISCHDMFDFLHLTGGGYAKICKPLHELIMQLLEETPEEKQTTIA
PAFAH2 FP inh – PAFAH2 enzyme inhibitors, primary screen, biochemical, fluorescence polarization, human; Platelet-activating factor acetylhydrolase 2, cytoplasmic (Homo sapiens), Q99487; recombinant PAFAH2, FP-rhodamine activity probe; inhibition, % at 3.39 µM; 340,000 tested, 0.99% active; AID 492956, 2010;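 active = inhibition above the mean over all tested compounds plus 3 SD, cut at about 30% in these data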;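 also: inhibitors block probe labeling of enzyme so polarization drops; 0% = enzyme with DMSO and 100% = wells lacking PAFAH2 protein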
GRIN3A LBD mod – binders of NR3A ligand-binding domain, primary screen, biophysical, differential scanning fluorimetry, uHTS | Glutamate receptor ionotropic, NMDA 3A (GRIN3A) ligand-binding domain | NR3A LBD differential scanning fluorimetry, Tm shift; 0% = protein alone, 100% = glycine-bound protein | Tm shift relative to glycine control, % at 25 µM | 340,000 tested, 2.5% active;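 active = melting temperature shift of at least 10% of the positive control shift, at one fixed dose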
pPAFAH FP inh – pPAFAH enzyme inhibitors, primary screen, biochemical, fluorescence polarization, human. Platelet-activating factor acetylhydrolase (Homo sapiens), Q13093. recombinant pPAFAH, FP-rhodamine probe fluorescence polarization. inhibition, % at 3.39 µM. 330,000 tested, 1.5% active. AID 463082, 2010;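 active = inhibition above the mean inhibition across the screen plus 3 SD, cut at about 25% in these data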;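 also: inhibitors block binding of the rhodamine activity-based probe so polarization drops; 0% = enzyme with DMSO and 100% = wells lacking pPAFAH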
PAFAH1B3 inh – PAFAH1B3 enzyme inhibitors, primary screen, biochemical, fluorescence polarization, human; Platelet-activating factor acetylhydrolase IB subunit alpha1 (Homo sapiens), Q15102; recombinant PAFAH1B3, FP-rhodamine probe; inhibition, % at 3.39 µM; 340,000 tested, 0.28% active; AID 492972, 2010;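 active = inhibition above the screen-wide average of all tested compounds plus 3 SD, cut at about 25% in these data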;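 also: 0% = enzyme with DMSO only and 100% = wells lacking PAFAH1B3 protein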
PAFAH2 FP conf – PAFAH2 enzyme inhibitors, confirmation, biochemical, fluorescence polarization, human | shares compounds with PAFAH2 FP inh | recombinant PAFAH2, FP-rhodamine activity probe | inhibition, % at 3.39 µM | 2,300 tested, 65% active;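 active = mean inhibition over three repeats above a set limit taken from the earlier primary screen, cut at about 30% in these data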;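 also: inhibitor blocks binding of rhodamine activity probe so polarization falls; 0% = enzyme with DMSO and 100% = wells lacking PAFAH2 protein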
Active calls of the source: *. Only some compounds are listed: those with a hit (about 4.8% of all), similar ones and a draw of the others.

`CN(C)S(=O)(=O)c1ccc(Cl)c(NC(=O)COC(=O)c2ccc(O)cc2)c1` gave UCH37 inh 2, PAFAH1B2 inh 2, PAFAH2 FP inh 59*, GRIN3A LBD mod 1, pPAFAH FP inh 14, PAFAH1B3 inh 7 and PAFAH2 FP conf 55*.
Screening Cc1cccc(N2CCN(C(=O)N3CCOCC3)CC2)c1C returned UCH37 inh -2, PAFAH1B2 inh 2, PAFAH2 FP inh 18, GRIN3A LBD mod 1, pPAFAH FP inh 12 and PAFAH1B3 inh 2.
Cc1cc(C)n(CC(=O)NN=Cc2ccc3c(c2)OCO3)n1 was read as UCH37 inh 2.
`CCOC(=O)C/C(C)=N/NC(=O)CNc1cccc(Cl)c1C` gave PAFAH1B2 inh 3, PAFAH2 FP inh 72*, GRIN3A LBD mod 1, pPAFAH FP inh -2, PAFAH1B3 inh -1 and PAFAH2 FP conf 63*.
For CC(=O)Nc1ccc(S(=O)(=O)Oc2ccc(C=NNC(=O)c3ccc(Cl)cc3)cc2)cc1 the results were UCH37 inh 2.
Screening O=C(/C=C/c1cccs1)Nc1nccs1 returned UCH37 inh -43, PAFAH1B2 inh 6, PAFAH2 FP inh 5, GRIN3A LBD mod -10, pPAFAH FP inh -4 and PAFAH1B3 inh 8.
For Cc1ccc(C(=O)OCC(=O)Nc2ccccc2)cc1NC(=O)c1ccco1 the results were UCH37 inh 1, PAFAH1B2 inh -7, PAFAH2 FP inh 82*, GRIN3A LBD mod 0, pPAFAH FP inh 8, PAFAH1B3 inh 1 and PAFAH2 FP conf 81*.
Screening O=[N+]([O-])c1cccc(C=NNC2=NCCCCC2)c1 returned UCH37 inh 0.
Screening Cc1cccc(NC(=O)COC(=O)c2cccs2)c1C returned UCH37 inh 0, PAFAH1B2 inh 6, PAFAH2 FP inh 68*, GRIN3A LBD mod 1, pPAFAH FP inh 4, PAFAH1B3 inh -1 and PAFAH2 FP conf 56*.
Screening Cc1ccccc1NC(=O)COC(=O)c1ccccc1SCC(=O)N1CCCC1 returned UCH37 inh 3, PAFAH1B2 inh 6, PAFAH2 FP inh 44*, GRIN3A LBD mod 1, pPAFAH FP inh 5, PAFAH1B3 inh -4 and PAFAH2 FP conf 41*.
Screening O=C1CC(SCc2nc3ccccc3[nH]2)C(=O)N1c1cccc(F)c1 (centres undefined) returned PAFAH1B2 inh 9, PAFAH2 FP inh 3, GRIN3A LBD mod -4, pPAFAH FP inh 5 and PAFAH1B3 inh 8.
CC(C)(C)OC(=O)NN=Cc1ccc(N2CCOCC2)s1 was read as UCH37 inh -4.
`O=C(CSc1nnc(-c2ccccc2)n1-c1ccccc1)c1cccs1` gave PAFAH1B2 inh 16, PAFAH2 FP inh 43*, GRIN3A LBD mod -1, pPAFAH FP inh -4, PAFAH1B3 inh 13 and PAFAH2 FP conf 29.
For Cn1c(NCCCO)nc2c(c1=O)C1(CCCCC1)Cc1ccccc1-2 the results were UCH37 inh -232, PAFAH1B2 inh 19, PAFAH2 FP inh 0, GRIN3A LBD mod 1, pPAFAH FP inh -1 and PAFAH1B3 inh 5.
For O=[N+]([O-])c1ccc(CN2CCCCCC2)cc1 the results were UCH37 inh 3, PAFAH1B2 inh 7, PAFAH2 FP inh -6, GRIN3A LBD mod -1, pPAFAH FP inh 2 and PAFAH1B3 inh 6.
`O=C(O)Cc1cn(-c2ccccc2)nc1-c1ccccc1` gave UCH37 inh 1, PAFAH1B2 inh 0, PAFAH2 FP inh -3, GRIN3A LBD mod -2, pPAFAH FP inh 3 and PAFAH1B3 inh 5.
Cc1ccc(C=Nn2c(-c3ccccn3)n[nH]c2=S)o1 was read as UCH37 inh 3.
For Cc1cccc(NC(=S)N/N=C/c2cccc(O)c2)c1C the results were PAFAH1B2 inh 0, PAFAH2 FP inh 0, GRIN3A LBD mod -3, pPAFAH FP inh 2 and PAFAH1B3 inh 6.
CCOc1ccc(-c2nc3ccccc3c(=O)o2)cc1 was read as UCH37 inh -84, PAFAH1B2 inh -4, PAFAH2 FP inh 54*, GRIN3A LBD mod 0, pPAFAH FP inh -1, PAFAH1B3 inh 3 and PAFAH2 FP conf 60*.
`O=c1oc(-c2cccnc2)nc2ccccc12` gave UCH37 inh 1, PAFAH1B2 inh -2, PAFAH2 FP inh 6, GRIN3A LBD mod 0, pPAFAH FP inh 3 and PAFAH1B3 inh -2.
`Cc1nn(C2CCS(=O)(=O)C2)c(Cl)c1/C=C/C(=O)OCC(=O)Nc1ccccc1[N+](=O)[O-]` (centres undefined) gave UCH37 inh 0, PAFAH1B2 inh 4, PAFAH2 FP inh 75*, GRIN3A LBD mod -3, pPAFAH FP inh 5, PAFAH1B3 inh 1 and PAFAH2 FP conf 74*.
Cc1ccc(C(=O)ON=C(N)c2ccc(C(F)(F)F)cn2)cc1 was read as UCH37 inh 2.
O=C(COC(=O)c1ccc(F)cc1)NCc1ccc(F)cc1 was read as UCH37 inh 3, PAFAH1B2 inh -1, PAFAH2 FP inh 31*, GRIN3A LBD mod 3, pPAFAH FP inh 5, PAFAH1B3 inh -4 and PAFAH2 FP conf 18.
`Cc1ccc(C(=O)O/N=C(\N)Cc2cccs2)cc1[N+](=O)[O-]` gave UCH37 inh 0, PAFAH1B2 inh 3, PAFAH2 FP inh 36*, GRIN3A LBD mod 2, pPAFAH FP inh 13, PAFAH1B3 inh 5 and PAFAH2 FP conf 12.
Screening CCNC(=S)NN=C(C)c1cccc(OC)c1 returned UCH37 inh 3.
Screening COc1ccc(/C=C/C(=O)OCC(=O)Nc2ccc(Cl)cc2F)cc1S(=O)(=O)N1CCOCC1 returned UCH37 inh 6, PAFAH1B2 inh 3, PAFAH2 FP inh 73*, GRIN3A LBD mod -4, pPAFAH FP inh 2, PAFAH1B3 inh 4 and PAFAH2 FP conf 48*.
Screening CNC(=S)NN=Cc1c(C)c(C(=O)c2ccc(F)cc2)n2ccccc12 returned UCH37 inh 3.
`NC(=NO)c1ccc(N2CCN(c3ncccc3C(F)(F)F)CC2)nc1` gave UCH37 inh 1.
For Cc1cc(C(=O)OCC(=O)NC2CC2)ccc1[N+](=O)[O-] the results were UCH37 inh 3, PAFAH1B2 inh 9, PAFAH2 FP inh 23, GRIN3A LBD mod 1, pPAFAH FP inh 14 and PAFAH1B3 inh 7.
CCOc1ccc(N2C(=O)CNC2=S)cc1 was read as UCH37 inh 1, PAFAH1B2 inh 0, PAFAH2 FP inh -5, GRIN3A LBD mod -1, pPAFAH FP inh -1 and PAFAH1B3 inh 7.
ON=C(CCc1ccccc1)c1ccc2c(c1)OCCO2 was read as UCH37 inh 3.
